Measurements as given in ChEMBL document CHEMBL3612047, “Synthesis, antiproliferative activity and possible mechanism of action of novel 2-acetamidobenzamides bearing the 2-phenoxy functionality” (Bioorg Med Chem, 2015).
Calls of active or inactive are those of the source. The rule behind the calls is not given here.

Legend:
K562 [1] = test: Induction of cell cycle arrest in human K562 cells assessed as accumulation at sub G0/G1 phase at 10 uM incubated for 24 hrs by propidium iodide staining based flow cytometry (reference value: 0.8%); type: functional
K562 [2] = test: Induction of cell cycle arrest in human K562 cells assessed as accumulation at sub G0/G1 phase at 10 uM incubated for 48 hrs by propidium iodide staining based flow cytometry (reference value: 0.8%); type: functional
K562 [3] = test: Induction of apoptosis in human K562 cells assessed as chromatin condensation at 10 uM incubated for 48 hrs by Hoechst 33342 staining based fluorescence microscopy; type: functional, cell-based
How it was run: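 K562 cells (8 × 10³/well) on poly-D-lysine-coated wells, allowed to adhere overnight. Stained with Hoechst 33342 for 30 min, washed with PBS, resuspended in medium, then treated at 10 μM for 48 h.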

K562 [4] = test: Induction of apoptosis in human K562 cells assessed as viable cells level at 10 uM incubated for 24 hrs by Annexin-V and propidium iodide staining staining based flow cytometry (reference value: 98%); type: functional
K562 [5] = test: Induction of apoptosis in human K562 cells assessed as late apoptotic cells level at 10 uM incubated for 24 hrs by Annexin-V and propidium iodide staining staining based flow cytometry (reference value: 0.2%); type: functional
[6] = Growth inhibition of human BT549 cells by NCI standard protocol based method; type: functional; conditions: BT-549
How it was run: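 NCI full 60-cell-line panel, 5-dose assay to the NCI standard protocol. GI₅₀ is the molar concentration inhibiting 50% net cell growth. Mean graph midpoint is averaged over all lines; where the effect is not reached, the highest tested concentration is used.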

SMILES | Activity (K562 [1]) [%] | Activity (K562 [2]) [%] | Activity (K562 [3]) | Activity (K562 [4]) [%] | Activity (K562 [5]) [%] | GI50 [6] [nM]
NC(=O)c1cc(I)ccc1NC(=O)COc1ccccc1 | 14.5 | 32.9 | Active | 62.1 | 12.5 | 
COc1cc(NC(=O)COc2ccccc2)c(C(N)=O)cc1OC | 13.2 | 20.6 | Active | 63.3 | 11.6 | 770
